Most compounds without a hit are left out; they make up all but 2.9% or so of the library.
S1P1 ag-PAM – S1P1 (human) agonism or agonism potentiation | P21453 | S1P1 CRE-bla cells, forskolin, beta-lactamase FRET, potentiator mode; S1P1 agonist co-added at EC20, 2 nM; 100% = saturating reference agonist, 0% = basal | activation, % at 9.5 µM | hit rate 0.57% among 56,000 | AID 449;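 active = activation above a cutoff set at the mean activation of all tested compounds plus 3 SD, cut at about 54% in these data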;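 also: forskolin at 4 µM as EC80 and the EC20 agonist is SEW2871; 100% = SEW2871 at its EC100 plus forskolin at EC80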
S1P3 agonist – activates the human S1P3 receptor; S1P3 NFAT-BLA reporter cells, agonism, FRET ratio; relative to 1 µM S1P, basal subtracted; activation, % at 4.5 µM; hit rate 0.1% among 60,000; AID 373;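 active = activation above the screen-wide mean plus 3 SD, cut at about 4.5% in these data, passing the limit was not always enough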
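Measure – % activation relative to 1 µM S1P (100%), per plate · System – stable CHO line with human S1P3, Gα16, NFAT-BLA reporter · Timing – cells plated overnight, compound 4 h 37 °C, substrate 2 h RT · Technique – fluorescent BLA substrate, ex 405 nm, em 460/535 nm ratio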
5HT1E antag – 5-HT1E (human) receptor antagonism; inhibition, % at 6 µM; AID 571; hit rate 0.99% among 65,000; CHO 5-HT1E Ga15 NFAT-bla reporter, FRET, antagonist; P28566;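 active = inhibition above a set limit, the mean inhibition across every tested compound plus 3 SD, cut at about 29% in these data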;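 also: signal is the 460 over 535 nm emission ratio of beta-lactamase substrate; 0% = agonist plus DMSO wells and 100% = wells without agonist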
Target sequence (P28566 whole entry, looked up): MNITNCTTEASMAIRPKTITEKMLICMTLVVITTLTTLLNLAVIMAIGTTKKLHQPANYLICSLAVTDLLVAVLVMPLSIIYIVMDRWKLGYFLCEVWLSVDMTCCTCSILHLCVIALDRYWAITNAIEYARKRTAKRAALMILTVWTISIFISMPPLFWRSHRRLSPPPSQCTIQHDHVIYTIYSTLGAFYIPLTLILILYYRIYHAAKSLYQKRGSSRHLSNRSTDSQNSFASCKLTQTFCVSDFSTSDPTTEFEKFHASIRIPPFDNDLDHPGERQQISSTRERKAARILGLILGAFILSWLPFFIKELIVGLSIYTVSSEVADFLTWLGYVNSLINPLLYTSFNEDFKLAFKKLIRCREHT
HTR1E agonist – activates the human 5-HT1E serotonin receptor. P28566. CHO 5-HT1E Ga15 NFAT-bla reporter, FRET; 0% DMSO wells, 100% control agonist wells. activation, % at 6 µM. hit rate 0.69% among 65,000. AID 574;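 active = activation above a set limit, the screen-wide mean activation plus 3 SD, cut at about 8.5% in these data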;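 also: 100% = positive control agonist at 1 µM giving full maximal response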
5-HT1A blocker – blocks the human serotonin 5-HT1a receptor. P08908. CHO 5-HT1a Ga15 NFAT-bla reporter, antagonist mode. inhibition, % at 10 µM. hit rate 0.68% among 62,000;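 active = inhibition above the mean of all tested compounds plus 3 SD, cut at about 43% in these data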;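 also: receptor stimulated by 5-CT agonist at 100 nM near EC80; beta-lactamase reporter measured by ratiometric fluorescence of a cleavable substrate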
5HT1a ag – 5-HT1a (human) receptor agonism; AID 567; activation, % at 10 µM; P08908; CHO 5-HT1a Ga15 NFAT-bla reporter, FRET ratio; 0% basal, 100% maximal reference agonist; hit rate 0.56% among 65,000;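 active = activation above the screen-wide mean activation plus 3 SD, cut at about 19% in these data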;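 also: 0% = DMSO wells and 100% = 5-CT at EC100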
* = called active by the depositor; x = no result given.

SMILES	S1P1 ag-PAM	S1P3 agonist	5HT1E antag	HTR1E agonist	5-HT1A blocker	5HT1a ag
COc1cc(C2C3=C(Nc4ncnn42)c2ccccc2CC3)cc(OC)c1OC (stereo not drawn)	-39.7	-1.0	61.2*	-0.2	13.6	-0.6
O=C(Nc1nc(-c2ccccn2)cs1)c1ccc(Cl)s1	50.0	-1.6	44.0*	1.3	28.5	-2.5
O=C(CSc1n[nH]c(-c2ccc(S(=O)(=O)N3CCCCC3)cc2)n1)Nc1nccs1	-0.3	-0.7	5.2	-0.3	-7.0	-0.3
Clc1ccccc1-c1nnc2sc(-c3ccncc3)nn12	-3.9	-0.6	11.7	-0.2	10.7	-0.5
COc1cccc(C(=O)Nc2ccc(C)cc2)c1	x	x	-1.0	1.3	4.3	164.4*
COc1ccc(OC)c(-c2csc(N(Cc3ccco3)C(=O)c3cccs3)n2)c1	22.3	-1.7	2.1	2.0	43.1*	5.2
CS(=O)(=O)N(CC(=O)N1CCCCCC1)c1ccc(Br)cc1	10.2	-1.1	6.2	-2.5	10.1	-2.5
CN=c1oc2ccc(Cl)cc2cc1C(N)=O	-8.8	-0.9	-1.0	9.8*	15.1	-2.0
COc1cc(-c2nnc3sc(-c4cccs4)nn23)cc(OC)c1OC	-3.2	1.4	37.7*	-0.3	-20.0	4.9
CCOC(=O)CSc1n[nH]c(-c2ccco2)n1	-24.8	-1.1	12.7	-0.3	9.0	-2.6
Clc1ccc(CCNc2ncnc3nc[nH]c23)cc1	85.1*	-1.6	-2.9	0.2	6.2	2.8
COc1ccc(OC)c(-n2c(SCC(=O)NCc3ccco3)nnc2-c2c[nH]c3ccccc23)c1	2.5	-0.7	5.9	0.3	-0.7	1.7
COc1ccccc1N(Cc1cc2cccc(C)c2[nH]c1=O)C(=O)C(C)C	10.0	-4.3	-5.6	0.0	x	-1.9
Cc1cc(N2C3CCC2CC(O)(c2ccc(F)cc2)C3)nc(-c2ccccc2)n1 (stereo not drawn)	17.1	-1.3	23.1	-1.0	43.1*	-1.2
O=C(COc1cc(Cl)ccc1Cl)Nc1nnc(CC(=O)N2CCOCC2)s1	x	-0.6	1.6	-0.6	-6.9	2.4
O=C(c1ccc(Cl)s1)N1CCN(c2ccccc2)CC1	0.5	-0.3	-2.0	0.1	8.0	-0.1
CCc1oc2ccccc2c1C(=O)c1cc(Br)c(O)c(Br)c1	67.7*	-1.9	-1.9	-0.8	x	-1.5
O=C(c1oc2ccccc2c1CSCc1ccccc1)N1CCN(c2ncccn2)CC1	20.4	-1.7	6.5	0.4	30.0	-1.0
Nc1cccc2cnccc12	20.0	-1.6	33.2*	0.4	30.0	-2.5
CCC(C)(C)n1nnnc1C(c1cccc(C#N)c1)N1CCN(c2cccc(C)c2C)CC1 (stereo not drawn)	11.3	-0.3	-2.3	10.5*	17.9	-2.1
Cc1cccc(-n2ncc3c(N(C)C4CCCCC4)ncnc32)c1	53.3*	-1.2	10.6	0.7	14.9	-1.0
CCOC(=O)CN(C(=O)CSc1nnc(COc2ccc(OC)cc2)n1C)c1ccccc1	0.7	-1.8	-7.5	-0.1	4.9	0.5
COc1ccc(-c2cc(-c3cccs3)c(C#N)c(SCC(=O)NCc3ccco3)n2)cc1	14.3	-1.3	31.6*	-0.7	23.0	3.0
CCN(CC)c1ccc2c(Cl)c(Br)c(=O)oc2c1	49.2	-1.1	91.5*	0.6	95.1*	-18.8
COc1ccc2[nH]c(=O)c3c(c2c1)OC(C)(C)C=C3	99.3	-2.0	23.7	-0.3	60.0*	-1.4
SMILES	S1P1 ag-PAM	S1P3 agonist	5HT1E antag	HTR1E agonist	5-HT1A blocker	5HT1a ag
CSc1nnc2c3cc(C)ccc3n(Cc3ccccc3)c2n1	-7.9	-1.2	4.7	-0.7	9.6	2.2
COc1ccc(C(O)C(CN2CCOCC2)c2ccccc2)cc1F (stereo not drawn)	-3.6	-0.1	-1.2	0.0	-7.2	-0.4
Cc1ccc(-c2csc3ncnc(Sc4nnc(CN5CCCCCC5=O)o4)c23)cc1	93.0*	-2.5	48.1*	-0.2	75.5*	-3.4
O=C(NCc1cn2ccccc2n1)c1ccccc1	4.4	-1.0	-9.3	-0.2	9.0	-3.2
CC(=O)Nc1nc2n(n1)C(c1ccc(F)cc1)C=C(c1ccccc1)N2 (stereo not drawn)	29.9	-0.3	24.6	-0.6	20.2	0.2
Cc1ccc2[nH]c3c(N4CCCCCC4)ncnc3c2c1	96.9*	-3.8	31.9*	-0.4	x	1.9
Cc1ccc(S(=O)(=O)N2CCCN(S(=O)(=O)c3ccc(C)cc3)CC2)cc1	x	-0.2	1.5	19.1*	3.7	1.2
COc1ccccc1N(C)S(=O)(=O)c1ccc(C(=O)OCC(=O)NCc2ccco2)cc1	-3.8	0.0	-5.1	-0.5	10.0	-3.2
CCOC(=O)C1=C(c2ccccc2)N2CCN=C2S1	17.5	-0.2	14.6	-1.3	14.1	-3.0
CC(=O)C1=C(C)Nc2ncnn2C1c1ccc(Cl)cc1 (stereo not drawn)	x	-0.4	5.8	-0.7	-7.0	-1.2
Cc1cc(OCc2nn[nH]n2)c2c(C)c(Cc3ccccc3)c(=O)oc2c1	-7.8	-0.4	-12.1	-0.1	-7.3	5.3
CCCCC(CC)Cn1c2nc3ccccc3nc2c2c(=N)oc(C)nc21 (stereo not drawn)	x	x	-7.6	0.2	-8.0	2.9
N#Cc1nc(COc2ccccc2)oc1N1CCC(Cc2ccccc2)CC1	8.2	-1.1	2.2	-0.8	48.7*	-3.5
O=C(CCN1CCN(c2ccccc2)CC1)Nc1ccc2c(c1)OCO2	x	-1.4	-2.5	-0.6	82.8*	8.6
CCc1ccccc1OCCCCN1CCCC1	x	-0.6	-8.8	12.2*	6.0	-1.0
O=C(CN1CCC(n2nnc3cc(F)ccc32)CC1)NCc1ccco1	-9.3	-0.3	-9.2	0.5	-6.6	-1.3
Oc1c(C(Nc2nc3ccccc3s2)c2ccco2)ccc2cccnc12 (stereo not drawn)	5.1	-2.2	34.5*	-0.6	61.6*	5.6
COc1ccc2[nH]c(C)c(CCN3C(=O)OC(C)(C)C3(C)O)c2c1 (stereo not drawn)	-8.3	-0.4	1.0	0.2	-1.1	-1.0
COC(=O)C1=CN(CCCN2CCCC2=O)C=C(C(=O)OC)C1c1ccccc1C(F)(F)F	110.6	1.8	-1.2	6.4	-21.0	25.2*
COc1ccc(C(=O)C(CN2CCOCC2)c2ccccc2)cc1F (stereo not drawn)	80.4	-1.3	38.6*	0.2	76.5*	-2.3
CC(C)(C)n1nnnc1C(c1cccc(C#N)c1)N1CCN2CCCC2C1 (stereo not drawn)	9.5	0.8	-5.6	1.0	-7.2	0.8
CSc1cccc(NC(=O)CN(C)S(=O)(=O)c2ccc(C)cc2)c1	x	x	-0.8	0.2	-7.6	-2.7
CCn1c(N2CCN(CC(=O)Nc3cccc(C)c3C)CC2)nc2ccccc21	2.6	-0.2	-9.3	2.7	-2.5	-0.8
COc1ccccc1CNC(=O)c1nnc(Cc2ccc(Cl)cc2)o1	4.8	-1.2	-2.5	0.7	-6.6	19.5*
COc1ccccc1-c1nnc2sc(-c3cc4ccccc4o3)nn12	-7.8	-0.2	36.2*	0.1	18.6	-1.8

Screening data (PubChem BioAssay)
